The MIC is the lowest concentration that inhibits growth of the organism.

MIC, Activity and Ratio data for 6 compounds are collected here from ChEMBL document CHEMBL1687793, “Complementation of a Saccharomyces cerevisiae ERG11/CYP51 (sterol 14α-demethylase) doxycycline-regulated mutant and screening of the azole sensitivity of Aspergillus fumigatus isoenzymes CYP51A and CYP51B” (2010).

Holding throughout (type): functional
For experiment [1], the system named is Saccharomyces cerevisiae. The experiment in a line: Antimicrobial activity against Saccharomyces cerevisiae YUG37 transformed with plasmid carrying cyp51A gene with doxycycline-regulatable promoter by broth dilution method in presence of doxycycline. The procedure, abridged:
(§1)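 CLSI M27-A2 broth microdilution in induction medium (galactose plus raffinose, 2%) containing 5 μg ml−1 doxycycline. Inoculum 2.5 × 10^3 cells ml−1. Final fluconazole 0.031–16 μg ml−1; clotrimazole, itraconazole and posaconazole 0.004–2.0 μg ml−1. Plates incubated at 30°C and scored at 72 h. MIC is the lowest concentration giving ≥80% growth inhibition versus drug-free control wells.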
Background: Dilution methods test growth across graded concentrations, often in twofold steps.

Experiment [2] has as its system Saccharomyces cerevisiae. The experiment in a line: Antimicrobial activity against Saccharomyces cerevisiae YUG37 transformed with plasmid carrying cyp51A gene in reverse orientation without doxycycline-regulatable promoter by broth dilution method. Summed up: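 Reverse-oriented cyp51A control strain tested in galactose/raffinose medium without doxycycline. Otherwise CLSI M27-A2 broth microdilution with inoculum 2.5 × 10^3 cells ml−1. Incubated at 30°C and read at 72 h. MIC is the lowest concentration giving ≥80% growth inhibition relative to control wells.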

Experiment [3] deals with Saccharomyces cerevisiae. The experiment in a line: Antimicrobial activity against Saccharomyces cerevisiae YUG37 transformed with plasmid carrying cyp51B gene with doxycycline-regulatable promoter by broth dilution method in presence of doxycycline. The procedure, abridged:
as §1

Experiment [4] relates to Saccharomyces cerevisiae. The experiment in a line: Induction of 14alpha-Methylergosta 8,24-dien- 3beta-6alpha-diol production in Saccharomyces cerevisiae YUG37 transformed with plasmid carrying cyp51A gene in reverse orientation without doxycycline-regulatable promoter by GC-MS analysis. The procedure, abridged:
(§2)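 The control was YUG37-erg11 transformed with pYES2.1 carrying reverse-oriented cyp51A, in triplicate. It was cultured 72 h (30°C, 180 rpm) in galactose/raffinose (2%) YM either with 5 μg ml−1 doxycycline or without doxycycline. GC-MS sterol profiling gave mean % of sterol composition (SD).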

Experiment [5] concerns Saccharomyces cerevisiae. In words: Induction of ergosterol production in Saccharomyces cerevisiae YUG37 transformed with plasmid carrying cyp51A gene in reverse orientation without doxycycline-regulatable promoter by GC-MS analysis. Summed up: as §2
The subject of experiment [6] is Saccharomyces cerevisiae. The experiment in a line: Induction of 14alpha-Methylergosta 8,24-dien- 3beta-6alpha-diol production in Saccharomyces cerevisiae YUG37 transformed with plasmid carrying cyp51B gene with compound-regulatable promoter by GC-MS analysis. Summed up:
(§3)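 YUG37-erg11 yeast (native ERG11 under a doxycycline-regulatable promoter) carrying pYES2.1 with intronless A. fumigatus cyp51A or cyp51B. Single colonies, triplicate constructs, were grown in YM with 2% galactose/raffinose plus 5 μg ml−1 doxycycline for 72 h at 30°C and 180 rpm. Sterols were analysed by GC-MS and reported as mean % of sterol composition (SD).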

For experiment [7], the system named is Saccharomyces cerevisiae. The experiment in a line: Induction of 4alpha-methylfecosterol production in Saccharomyces cerevisiae YUG37 transformed with plasmid carrying cyp51B gene with compound-regulatable promoter by GC-MS analysis. Summed up:
as §3

Experiment [8] concerns Saccharomyces cerevisiae. In words: Induction of 14alpha-Methylergosta 8,24-dien- 3beta-6alpha-diol production in Saccharomyces cerevisiae YUG37 transformed with plasmid carrying cyp51A gene with compound-regulatable promoter by GC-MS analysis. Summed up:
as §3

The subject of experiment [9] is Saccharomyces cerevisiae. In words: Induction of ergosterol production in Saccharomyces cerevisiae YUG37 transformed with plasmid carrying cyp51A gene with compound-regulatable promoter by GC-MS analysis. Summed up: as §3
In experiment [10] the test system is Saccharomyces cerevisiae. The experiment in a line: Induction of lanosterol/obtusifoliol production in Saccharomyces cerevisiae YUG37 transformed with plasmid carrying cyp51A gene with compound-regulatable promoter by GC-MS analysis. The procedure, abridged:
as §3

The subject of experiment [11] is Saccharomyces cerevisiae. In words: Induction of lanosterol/obtusifoliol production in Saccharomyces cerevisiae YUG37 transformed with plasmid carrying cyp51A gene in reverse orientation without doxycycline-regulatable promoter by GC-MS analysis. To be noted: in the assay text read “with doxycycline-regulatable promoter” for “without doxycycline-regulatable promoter”. The procedure, abridged:
as §2

In experiment [12] the test system is Saccharomyces cerevisiae. In words: Induction of 4alpha-methylfecosterol production in Saccharomyces cerevisiae YUG37 transformed with plasmid carrying cyp51A gene in reverse orientation without doxycycline-regulatable promoter by GC-MS analysis. Summed up: as §2
The subject of experiment [13] is Saccharomyces cerevisiae. The experiment in a line: Induction of 4,14alpha-dimethylcholesta 8,24-dienol production in Saccharomyces cerevisiae YUG37 transformed with plasmid carrying cyp51A gene with compound-regulatable promoter by GC-MS analysis. Summed up: as §3
In experiment [14] the test system is Saccharomyces cerevisiae. In words: Induction of 4,14alpha-dimethylcholesta 8,24-dienol production in Saccharomyces cerevisiae YUG37 transformed with plasmid carrying cyp51B gene with compound-regulatable promoter by GC-MS analysis. The procedure, abridged: as §3
For experiment [15], the system named is Saccharomyces cerevisiae. The experiment in a line: Induction of ergosterol production in Saccharomyces cerevisiae YUG37 transformed with plasmid carrying cyp51B gene with compound-regulatable promoter by GC-MS analysis. Summed up: as §3
Experiment [16] concerns Saccharomyces cerevisiae. In words: Induction of 4alpha-methylfecosterol production in Saccharomyces cerevisiae YUG37 transformed with plasmid carrying cyp51A gene with compound-regulatable promoter by GC-MS analysis. The procedure, abridged:
as §3

Experiment [17] concerns Saccharomyces cerevisiae. In words: Induction of lanosterol/obtusifoliol production in Saccharomyces cerevisiae YUG37 transformed with plasmid carrying cyp51B gene with compound-regulatable promoter by GC-MS analysis. The procedure, abridged: as §3
In experiment [18] the test system is Saccharomyces cerevisiae. The experiment in a line: Induction of 4,14alpha-dimethylcholesta 8,24-dienol production in Saccharomyces cerevisiae YUG37 transformed with plasmid carrying cyp51A gene in reverse orientation without doxycycline-regulatable promoter by GC-MS analysis. The procedure, abridged:
as §2

In experiment [19] the test system is Saccharomyces cerevisiae. The experiment in a line: Ratio of MIC for Saccharomyces cerevisiae YUG37 transformed with plasmid carrying cyp51A gene with compound-regulatable promoter to MIC for Saccharomyces cerevisiae YUG37 transformed with plasmid carrying cyp51B gene with compound-regulatable promoter.

Converted amounts (≈) assume the structure as drawn.

`Clc1ccccc1C(c1ccccc1)(c1ccccc1)n1ccnc1` [CLOTRIMAZOLE]: the MIC in experiment [1] amounted to 0.016 µg/mL; in experiment [2] it was 0.016 µg/mL (≈ 0.0464 µM); in experiment [3] it was 0.016 µg/mL.
Consider `C[C@H]1c2cccc(O)c2C(=O)C2=C(O)[C@]3(O)C(=O)C(C(N)=O)=C(O)[C@@H](N(C)C)[C@@H]3[C@@H](O)[C@@H]21.O` [DOXYCYCLINE], for which the Activity in experiment [4] is 51.1%; in [5] it was 4%; in experiment [6] it was 10.5%; in [7], 1.7%; in experiment [8], 20.5%; in experiment [9], 40.8%. Moreover, the Activity in [10] was determined as 34.1%; in [11], 40.6%; in experiment [12], 1.9%; in [13], 2.6%; in [14] it was 2.9%; in experiment [15], 39.5%. Also, the results for the Activity in [16], in experiment [17] and in [18] were 2%, 45.4% and 3.3%, respectively.
For `OC(Cn1cncn1)(Cn1cncn1)c1ccc(F)cc1F` [FLUCONAZOLE], the MIC came to 8 µg/mL in experiment [1], 0.25 µg/mL (≈ 0.816 µM) in [2] and 0.5 µg/mL in experiment [3]. Also, the Ratio in experiment [19] turned out to be 16.
For `CCC(C)n1ncn(-c2ccc(N3CCN(c4ccc(OCC5COC(Cn6cncn6)(c6ccc(Cl)cc6Cl)O5)cc4)CC3)cc2)c1=O` (stereo unspecified) [ITRACONAZOLE], the MIC in [1] was found to be 0.125 µg/mL; in [2] it was 0.031 µg/mL (≈ 0.0439 µM); in experiment [3], 0.125 µg/mL.
With `CC[C@@H]([C@H](C)O)n1ncn(-c2ccc(N3CCN(c4ccc(OC[C@@H]5CO[C@@](Cn6cncn6)(c6ccc(F)cc6F)C5)cc4)CC3)cc2)c1=O` [POSACONAZOLE], the MIC in experiment [1] is 0.063 µg/mL; in experiment [2] it was 0.063 µg/mL (≈ 0.0899 µM); in [3], 0.063 µg/mL.
Regarding `C[C@@H](c1ncncc1F)[C@](O)(Cn1cncn1)c1ccc(F)cc1F` [VORICONAZOLE], the MIC in [1] came out at 0.004 µg/mL; in experiment [2] it was 0.004 µg/mL (≈ 0.0115 µM); in [3], 0.004 µg/mL.
